For one assay, the target named is T1, Heme oxygenase 1 (Rattus norvegicus, UniProt P06762).
T1 sequence (P06762 whole entry): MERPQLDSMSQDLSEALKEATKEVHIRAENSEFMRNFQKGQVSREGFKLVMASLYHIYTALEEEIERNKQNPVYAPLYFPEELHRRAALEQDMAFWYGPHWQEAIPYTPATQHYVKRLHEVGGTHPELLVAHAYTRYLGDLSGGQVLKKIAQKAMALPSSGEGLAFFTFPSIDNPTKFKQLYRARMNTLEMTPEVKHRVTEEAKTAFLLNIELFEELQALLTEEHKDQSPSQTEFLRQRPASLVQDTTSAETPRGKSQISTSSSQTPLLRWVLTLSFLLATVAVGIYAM
Nature of the assay: Inhibition of Sprague-Dawley rat spleen microsome HO1. It is filed as microsomes.

Another assay addresses T2, Heme oxygenase 2 (Rattus norvegicus, UniProt P23711).
T2 sequence (P23711 whole entry): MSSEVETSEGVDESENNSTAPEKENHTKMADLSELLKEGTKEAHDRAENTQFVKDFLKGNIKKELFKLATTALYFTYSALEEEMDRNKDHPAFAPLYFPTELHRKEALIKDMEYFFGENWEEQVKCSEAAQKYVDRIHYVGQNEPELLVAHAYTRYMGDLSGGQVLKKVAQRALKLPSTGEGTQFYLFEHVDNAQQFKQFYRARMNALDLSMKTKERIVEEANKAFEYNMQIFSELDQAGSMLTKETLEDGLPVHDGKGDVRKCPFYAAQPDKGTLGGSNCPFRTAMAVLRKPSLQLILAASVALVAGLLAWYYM
Put plainly: Inhibition of Sprague-Dawley rat brain microsome HO2.

The species entered for the next assay is Rattus norvegicus. Put plainly: Selectivity index, ratio of IC50 for Sprague-Dawley rat brain HO2 to IC50 for Sprague-Dawley rat spleen HO1. It counts as tissue-based. In short, it runs like this: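 Ratio of IC50(HO-2) to IC50(HO-1). HO-2 comes from Sprague-Dawley rat brain microsomes and HO-1 from spleen microsomes. Both were assayed identically: methemalbumin substrate, 10 min inhibitor pre-incubation at 37 °C, 15 min reaction with 1 mM NADPH, and CO measured by GC. Each IC50 was derived from sigmoidal dose–response fits of percent-control activity.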

The target in assay [1] is T3, Heme oxygenase 2 (Rattus norvegicus) (UniProt P23711).
T3 sequence (whole entry): T2 sequence (P23711 whole entry)
Nature of the assay: Inhibition of Sprague-Dawley rat brain microsome HO2 at 100 uM relative to control. In short, it runs like this:
(§1)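 Spleen (HO-1) or brain (HO-2) microsomes from Sprague-Dawley rats, at 1 mg/mL protein in 100 mM phosphate buffer pH 7.4 with methemalbumin (heme–albumin) as substrate. Inhibitor hydrochloride pre-incubated 10 min at 37 °C, then 1 mM NADPH added for 15 min at 37 °C. Stopped by freezing on dry ice. CO formed measured by gas chromatography; activity given as percent of no-inhibitor control.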

Assay [2] concerns the target T4, Heme oxygenase 1 (Rattus norvegicus) (UniProt P06762).
T4 sequence (whole entry): T1 sequence (P06762 whole entry)
As to conditions: Sprague-Dawley, Spleen, Microsome, 100 uM.

Assay [3] concerns the target T3, Heme oxygenase 2 (Rattus norvegicus). Put plainly: Inhibition of Sprague-Dawley rat brain microsome HO2 at 0.1 uM relative to control. Summed up:
as §1

The target of assay [4] is T4, Heme oxygenase 1 (Rattus norvegicus). Nature of the assay: Inhibition of Sprague-Dawley rat spleen microsome HO1 at 0.01 uM relative to control. It counts as microsomes.
For assay [5] the target is unchanged. Put plainly: Inhibition of Sprague-Dawley rat spleen microsome HO1 at 0.1 uM relative to control. It is filed as microsomes. Summed up:
as §1

Where only a bound is given, the exact number is not on record here.

As for `Ic1ccc(CCC2(Cn3ccnc3)OCCO2)cc1`, the IC50 is 3.7 µM against Heme oxygenase 1 and greater than 100 µM at Heme oxygenase 2. Besides, the Ratio IC50 in the assay filed under Rattus norvegicus is greater than 27.

In the case of `O=C(CCc1ccc(F)cc1)Cn1ccnc1`, the results for the inhibition in assay [1], in assay [2] and in assay [3] were 60%, 80% and 10%, respectively. The half-maximal inhibitory concentration (IC50) at Heme oxygenase 2 came out at 1.9 µM. Besides, the Ratio IC50 in the assay filed under Rattus norvegicus worked out at 1.4.

With `OC(CCc1ccc(Br)cc1)Cn1ccnc1` (stereo not given), the inhibition in assay [4] amounted to 8%; in assay [5], 55%.

Consider `OC(CCc1ccc(Cl)cc1)Cn1ccnc1` (stereo not given), for which the inhibition in assay [1] was found to be 90%. Besides, the Ratio IC50 in the assay listed under Rattus norvegicus was 8.

Turning to `Fc1ccc(CCC2(Cn3ccnc3)OCCO2)cc1`, the 50% inhibitory concentration (IC50) is 3.8 µM against Heme oxygenase 1 and greater than 100 µM at Heme oxygenase 2. Moreover, the Ratio IC50 in the assay filed under Rattus norvegicus is greater than 26.3.

Molecule `OC(CCc1ccc(I)cc1)Cn1ccnc1` (stereo not given) registered an IC50 against Heme oxygenase 2 of 1.8 µM.

`c1ccc(CCC2(Cn3ccnc3)OCCO2)cc1` gave an IC50 at Heme oxygenase 2 greater than 100 µM.

Take `O=C(CCc1ccc(Br)cc1)Cn1ccnc1`: the inhibition in assay [1] is 60%. In addition, the midpoint of inhibition on Heme oxygenase 2, the IC50, lay at 9.5 µM.

For `O=C(CCc1ccc(I)cc1)Cn1ccnc1`, the inhibition in assay [5] worked out at 44%; in assay [1], 60%; in assay [2], 80%; in assay [3], 10%. Moreover, the Ratio IC50 in the assay filed under Rattus norvegicus was found to be 16.4.

Molecule `Brc1ccc(CCC2(Cn3ccnc3)OCCO2)cc1` gave an IC50 on Heme oxygenase 2 greater than 100 µM. In the assay filed under Rattus norvegicus, the Ratio IC50 is greater than 52.6.

For `Nc1ccc(SC[C@@H]2CO[C@](CCc3ccc(Cl)cc3)(Cn3ccnc3)O2)cc1` [AZALANSTAT], the IC50 turned out to be 5.3 µM against Heme oxygenase 1 and 24.5 µM at Heme oxygenase 2. The Ratio IC50 in the assay filed under Rattus norvegicus came to 4.6.

With `Clc1ccc(CCC2(Cn3ccnc3)OCCO2)cc1`, 4.3 µM corresponded to half-maximal inhibition at Heme oxygenase 1 (IC50). Moreover, the Ratio IC50 in the assay filed under Rattus norvegicus was greater than 23.2.

On to `O=C(CCc1ccccc1)Cn1ccnc1`, for which the inhibition was found to be 60% in assay [1] and 80% in assay [2].

`OC(CCc1ccccc1)Cn1ccnc1` (stereo not given) displayed an IC50 against Heme oxygenase 1 of 6.2 µM. Besides, in the assay listed under Rattus norvegicus, the Ratio IC50 came out at 2.6.

These data come from ChEMBL document CHEMBL1143029, “Heme oxygenase inhibition by 2-oxy-substituted 1-(1H-imidazol-1-yl)-4-phenylbutanes: effect of halogen substitution in the phenyl ring” (Bioorg Med Chem, 2007).
